# Screens deposited in PubChem BioAssay by several laboratories.
# Rev-RRE block – HIV Rev-RRE protein-RNA interaction inhibition. P05866. Rev peptide-RRE RNA binding, FRET. inhibition, % at 8 µM. 0.79% of 97,000 active. AID 704;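 active means inhibition above the screen-wide mean plus 3 SD, cut at about 35% in these data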;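 further: 0% = median DMSO wells and 100% = median Neomycin B control wells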
# Target sequence (P05866 whole entry, looked up): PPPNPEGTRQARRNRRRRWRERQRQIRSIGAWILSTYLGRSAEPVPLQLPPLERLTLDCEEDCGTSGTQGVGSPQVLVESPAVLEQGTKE
#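 Test system: Cy5-tagged RRE RNA duplex with fluorescein-tagged Rev peptide | Read-out: % inhibition of FRET ratio versus controls | Probe or stimulus: Labelled Rev peptide | Incubation: 5 min RNA-compound premix plus 15 min binding step, 25 °C | Technique: FRET fluorescence readout | Benchmarks: DMSO low control, neomycin B high control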
# Pyk2 oligo antag – blocks oligomerization of human Pyk2 in cells | Q293 cells, Pyk2 FERM NanoBiT luminescence; stronger effect = lower value | z-score (the deposit names both 25 µM and 10 µM) | AID 1347419 | 0.83% of 99,000 active;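 active means Z-score of -3 or lower, scaled per plate to the spread of control and sample wells; inactive means z-score above -3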;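 further: negative z-score means lost luminescence so less FERM oligomerization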
# PTPN22 inh 2 – inhibitors of human LYP (PTPN22) phosphatase | inhibition, % at 2 µM | 0.21% of 96,000 active | AID 640 | recombinant LYP catalytic domain, DiFMUP fluorescence | Q9Y2R2;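 active means inhibition at 2 µM at or above a set limit, the screen mean plus 3 SD, cut at about 24% in these data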;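 further: 0% = DMSO with enzyme and 100% = enzyme fully blocked by orthovanadate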
# PTPN22 act – LYP (human) phosphatase activation. Q9Y2R2. recombinant LYP, DiFMUP fluorescence; 0 = plate median, 100 = signal doubled. activation, % at 2 µM. 0.11% of 96,000 active. AID 697;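 active means activation at 2 µM above a set limit, the mean plus 5 SD, cut at about 37% in these data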
# The depositor's hits bear a star; x = no result shown; [ ] = dose if it differs, or a comment. Sampled rows, rich in hits. Any-hit rate of the full collection: about 1.8%.
SMILES,Rev-RRE block,Pyk2 oligo antag,PTPN22 inh 2,PTPN22 act
COc1cc(-c2nnc(SCc3cc(=O)oc4cc(O)c(O)cc34)o2)cc(OC)c1OC,-20,-0.36,31*,-32
N#CC1=C(SCC(=O)NC23CC4CC(CC(C4)C2)C3)NC(=O)C(C#N)C12CCCCC2 (configuration not stated),-2,-3.3*,-2,2
CCCCC(=O)Nc1ccc(C(=O)NN2C(=O)c3ccccc3C2=O)cc1,0,0.49,6,-1
O=C(NCc1ccco1)c1sc(=S)n2c1[nH]c(=O)c1ccccc12,1,0.82,-3,1
CCCOC(=O)CSc1nnc(-c2cc(OC)c(OC)c(OC)c2)o1,0,0.8,-9,7
O=C1NC(=Nc2ccccc2)S/C1=C\c1cccn1-c1ccccc1,8,-2.2,3,-3
COc1cc2c(cc1OC)C(C)N(C(=O)CCN1C(=O)C3C4C=CC(C4)C3C1=O)CC2 (configuration not stated),x,0.25,x,x
O=C(NC1CCCC1)c1sc(=S)n2c1[nH]c(=O)c1ccccc12,5,-3.1*,7,-6
CCOC(=O)[C@@H]1CCNC[C@@H]1c1ccccc1,141*[fluorescence artefact?],0.24,-4,1
COC(=O)C1=CNC=C(C(=O)OC)C1c1ccc(Cl)cc1,1,-3.8*,10,-13
Cc1ccc(C(=O)Nc2nnc(-c3ccc(C(C)(C)C)cc3)s2)cc1,6,-0.38,-6,4
O=[N+]([O-])c1ccc(N2CCN(S(=O)(=O)c3ccc(Cl)cc3)CC2)cc1NCc1cccnc1,3,-2.8,24*,-20
Cc1ccc(S(=O)(=O)/N=C2/C=C(Sc3ncn[nH]3)C(=O)c3ccccc32)cc1,x,-3.2*,x,x
c1coc(CNc2c3c(nc4ccccc24)CCC3)c1,36*,0.8,10,-11
O=C(/C=C/c1ccc2c(c1)OCO2)N1CCOCC1,4,0.5,7,-5
N#Cc1c(Sc2ncc(C(F)(F)F)cc2Cl)nsc1C/C=N\OCc1c(F)cccc1Cl,61*,-0.27,6,-3
O=c1c(-c2ccccc2)[n+]([O-])c2ccccc2n1O,17,0.05,3,-3
CCN(CC)C(=O)COc1ccc(-c2ccccc2)cc1,7,-1.4,1,-1
CC(C)(C)n1nnnc1C(c1cccc(C#N)c1)N1CCC(Cc2ccccc2)CC1 (configuration not stated),-1,-0.51,-3,0
Cc1c(Cl)cccc1NC(=O)C1NC(=O)CC1c1ccccc1 (configuration not stated),-1,x,2,-2
COc1ccccc1N1CCN(c2nc3ccccn3c(=O)c2C=O)CC1,5,0.7,-10,15
N#C/C(=C/c1ccc(Sc2nc3ccccc3[nH]2)o1)c1ccccc1F,18,-2.6,4,-3
Cc1ccc2[nH]c(=O)c(CN(CCc3ccccc3)Cc3nnnn3CC3CCCO3)cc2c1 (configuration not stated),7,0.47,10,-4
COC(=O)\C(C(C)=O)=C(/C=C/C=C/C=C/N(C)C)N(C)C,82*,-0.09,-8,4
CCCCCCSC1=C(C#N)C(c2ccc(O)cc2)CC(=O)N1 (configuration not stated),12,-3.3*,0,1
SMILES,Rev-RRE block,Pyk2 oligo antag,PTPN22 inh 2,PTPN22 act
CCCN1CCC2(CC1)C(C#N)=C(N)Oc1c2sc2nc(C)cc(C)c12,50*,0.33,7,-2
O=C(c1cccn2c(=O)c3cc4ccccc4cc3nc12)N1CCN(c2ccccc2)CC1,44*,x,7,-5
COc1cc(C2CC(=O)c3cnc(NC(=O)COc4ccccc4)nc3C2)cc(OC)c1OC (configuration not stated),-6,-3.1*,-11,9
CCc1nn2c(=O)cc(CSc3nc4sc5c(c4c(=O)n3C)CCCC5)nc2s1,-2,x,5,-6
Nc1ccc2oc3ccc(N)cc3c(=O)c2c1,37*,-1.3,-4,7
O=[N+]([O-])c1ccc(S(=O)(=O)CC2CSc3nc4ccccc4n32)cc1 (configuration not stated),x,0.51,x,x
COc1ccc(OC)c(C(c2nnnn2C2CCCC2)N2CCN(c3ccccc3F)CC2)c1 (configuration not stated),-1,-3.8*,-5,2
O=C(Cn1nnc2ccccc21)OCC(=O)c1ccccc1,1,-0.35,-8,4
O=C(COC(=O)c1c[nH]c(=O)[nH]c1=O)NCc1ccccc1,9,0.47,-2,4
Cc1ccc(/C=C(/C#N)c2nc(CCN3C(=O)c4ccccc4C3=O)cs2)cc1,14,-3.2*,4,-1
CC(C)CC(=O)N1CCN(c2ccc([N+](=O)[O-])c(NCc3ccccc3)c2)CC1,6,-2.7,2,5
Cc1ccccc1OCCCCn1cnc2ccccc21,20,-0.43,-2,5
CC(C)Cn1c(=O)c2c(nc3n2CCCN3CCc2ccccc2)n(C)c1=O,-8,-0.62,-4,3
CCC(CC)C(=O)Nc1cc(C)cc(C)c1,x,-0.19,x,x
O=C(N/N=C/c1cccnc1)C(O)(c1ccccc1)c1ccccc1,5,-0.64,3,0
COc1ccc(Br)cc1/C=C/C(=O)Nc1ccc(C)cc1,x,-0.93,x,x
CCCOC1(NC(=O)c2ccccc2)C(C)=CC(=O)C=C1C,0,1.7,-3,1
CCCSc1nnc(NC(=O)c2sc3nc(-c4cccs4)ccc3c2N)s1,105*[fluorescence artefact?],0.01,5,-7
CCC(C)(C)n1nnnc1C(c1ccc2ncccc2c1)N1CCN2CCCC2C1 (configuration not stated),-3,0.5,7,-6
Cc1nc2ccc(S(=O)(=O)NCC(=O)NCc3ccc4c(c3)OCO4)cc2s1,2,0.32,27*,-27
Clc1cccc(Cl)c1Cn1cnc2c(N3CCCCCC3)ncnc21,10,-3.4*,-8,2
S=c1[nH]nc(COc2ccccc2)n1/N=C/c1cccnc1,x,1.6,x,x
COc1ccc(-c2nn(-c3ccccc3)cc2C(=O)Nc2nccs2)cc1,8,-2.9,3,0
Cc1cccn2c(N)c(-c3ccccc3)nc12,108*[fluorescence artefact?],-0.45,-4,2
CCCNc1c(F)c(F)c2c(C)c3ccccc3nc2c1F,121*[fluorescence artefact?],-0.32,7,-2
SMILES,Rev-RRE block,Pyk2 oligo antag,PTPN22 inh 2,PTPN22 act
O=C(N/N=C/c1ccc2cccc(OCc3ccccc3)c2n1)c1ccc(Cl)cc1,7,-3.1*,8,-6
CCOc1ccc(Nc2ncnc3c2cnn3Cc2ccccc2)cc1,12,-3.1*,-3,0
COc1ccccc1C(=O)NCCc1nc2ccccc2[nH]1,3,-0.26,6,-8
O=C(Nc1ccccc1)c1cccnc1N1CCCC1,10,-0.08,-1,2
Cc1cc(NS(=O)(=O)c2ccc(NC(=O)c3cc(-c4cccnc4)nc4ccc(Cl)cc34)cc2)no1,0,-1.9,-4,6
N=c1oc2c3c4c(cc2cc1C(=O)Nc1ccccc1)CCCN4CCC3,127*[fluorescence artefact?],-0.57,6,-6
O=c1c([N+](=O)[O-])c(NC2CCCCC2)c2ccccc2n1-c1ccccc1,7,-3.7*,1,-2
